According to ChEMBL document CHEMBL1128557, “Synthesis, antitumor activity, and chemical properties of silaplatin and related platinum (II) and platinum (IV) complexes derived from beta-silyl amines” (J Med Chem, 1995):
Where “and” joins values, the source holds several entries; their conditions need not be identical. Equal entries are not always repeated.

What was measured:
Tumor Cell line [1] = assay: Evaluated in vitro for the log10 molecular concentration that caused 50 % inhibition of tumor growth of 60 human tumor cell lines; assay type: functional, cell-based
Method in brief: (§1)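 Cells preincubated 24 h, then exposed to the agent at five 10-fold dilutions (0.01–100 μM for the platinum complexes) for 48 h. Cells fixed in situ and stained; solubilized stain read spectrophotometrically. Panel of leukemia, non-small-cell lung, ovarian and renal lines. Log GI50 or TGI taken per cell line in one experiment, then averaged across lines.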

Tumor Cell line [2] = assay: Evaluated in vitro for the log10 molecular concentration that caused […] tumor growth of 60 human tumor cell lines.; assay type: functional, cell-based; method in brief: as §1
Mus musculus [3] = assay: The compound was evaluated for the mean body weight change (BWC) in mice infected with cisplatin resistant L1210 Leukemia (dose 20 mg/kg, ip),day 1; assay type: functional, organism-based; parameters: dose 20 mg/kg
Method in brief: (§2)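 CD2F1 mice, 6 or 10 per dose group (20 or 30 controls), were implanted ip on day 0 with 10⁵ L1210/0 (parent) or L1210/cisplatin (resistant) leukemia cells. Complexes were given ip in saline plus Tween 80 on days 1, 5 and 9. Read-out was mean body weight change per group, day 5 minus day 1. Sensitive and resistant arms ran simultaneously from the same preparations.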

Mus musculus [4] = assay: The compound was evaluated for the mean body weight change (BWC) in mice infected with cisplatin resistant L1210 Leukemia (dose 30 mg/kg, ip),day 1; assay type: functional, organism-based; parameters: dose 30 mg/kg; method in brief: as §2
Mus musculus [5] = assay: The compound was evaluated for the mean body weight change (BWC) in mice infected with cisplatin resistant L1210 Leukemia (dose 5 mg/kg, ip),day 1; assay type: functional, organism-based; parameters: dose 5 mg/kg; method in brief: as §2
Mus musculus [6] = assay: The compound was evaluated for the mean body weight change (BWC) in mice infected with cisplatin sensitive L1210 Leukemia (dose 10 mg/kg, ip),day 5; assay type: functional, organism-based; parameters: dose 10 mg/kg
Method in brief: (§3)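 CD2F1 mice implanted ip on day 0 with 10^5 L1210/0 (parent) leukemia cells, in groups of 6 or 10 (20 or 30 controls). Complexes given ip in saline plus Tween 80 on days 1, 5 and 9. BWC is the group mean weight change, day 5 minus day 1. MST is median survival and %ILS is calculated from MST, both from dying mice only, excluding day 30 survivors.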

Mus musculus [7] = assay: The compound was evaluated for the mean body weight change (BWC) in mice infected with cisplatin sensitive L1210 Leukemia (dose 10 mg/kg, ip),day 9; assay type: functional, organism-based; parameters: dose 10 mg/kg; method in brief: as §3
Mus musculus [8] = assay: The compound was evaluated for the mean body weight change (BWC) in mice infected with cisplatin sensitive L1210 Leukemia (dose 15 mg/kg, ip),day 1; assay type: functional, organism-based; parameters: dose 15 mg/kg; method in brief: as §3
Mus musculus [9] = assay: The compound was evaluated for the mean body weight change (BWC) in mice infected with cisplatin sensitive L1210 Leukemia (dose 20 mg/kg, ip),day 1; assay type: functional, organism-based; parameters: dose 20 mg/kg; method in brief: as §2
Mus musculus [10] = assay: The compound was evaluated for the mean body weight change (BWC) in mice infected with cisplatin sensitive L1210 Leukemia (dose 20 mg/kg, ip),day 5; assay type: functional, organism-based; parameters: dose 20 mg/kg; method in brief: as §3
Mus musculus [11] = assay: The compound was evaluated for the mean body weight change (BWC) in mice infected with cisplatin sensitive L1210 Leukemia (dose 20 mg/kg, ip),day 9; assay type: functional, organism-based; parameters: dose 20 mg/kg; method in brief: as §3
Mus musculus [12] = assay: The compound was evaluated for the mean body weight change (BWC) in mice infected with cisplatin sensitive L1210 Leukemia (dose 30 mg/kg, ip),day 1; assay type: functional, organism-based; parameters: dose 30 mg/kg; method in brief: as §3
Mus musculus [13] = assay: The compound was evaluated for the mean body weight change (BWC) in mice infected with cisplatin sensitive L1210 Leukemia (dose 40 mg/kg, ip),day 1; assay type: functional, organism-based; parameters: dose 40 mg/kg; method in brief: as §3
Mus musculus [14] = assay: The compound was evaluated for the mean body weight change (BWC) in mice infected with cisplatin sensitive L1210 Leukemia (dose 40 mg/kg, ip),day 5; assay type: functional, organism-based; parameters: dose 40 mg/kg; method in brief: as §3
Mus musculus [15] = assay: The compound was evaluated for the mean body weight change (BWC) in mice infected with cisplatin sensitive L1210 Leukemia (dose 5 mg/kg, ip),day 1; assay type: functional, organism-based; parameters: dose 5 mg/kg; method in brief: as §3
Mus musculus [16] = assay: The compound was evaluated for the mean body weight change (BWC) in mice infected with cisplatin sensitive L1210 Leukemia (dose 80 mg/kg, ip),day 5; assay type: functional, organism-based; parameters: dose 80 mg/kg; method in brief: as §3
Mus musculus [17] = assay: The compound was evaluated for the mean body weight change (BWC) in mice infected with cisplatin sensitive L1210 Leukemia (dose 80 mg/kg, ip),day 9; assay type: functional, organism-based; parameters: dose 80 mg/kg; method in brief: as §3
Mus musculus [18] = assay: The compound was evaluated for the mean body weight change (BWC) in mice infected with cisplatin resistant L1210 Leukemia (dose 15 mg/kg, ip),day 1; assay type: functional, organism-based; parameters: dose 15 mg/kg; method in brief: as §2
Mus musculus [19] = species: Mus musculus; assay: The compound was evaluated for the percentage increase in life span (ILS) based on dying mice only (excludes day 10 survivors) for following doses against L1210 Leukemia cell line, day5; assay type: functional, organism-based
Mus musculus [20] = species: Mus musculus; assay: The compound was evaluated for the percentage increase in life span (ILS) based on dying mice only (excludes day 15 survivors) for following doses against L1210 Leukemia cell line, day1; assay type: functional, organism-based
Mus musculus [21] = species: Mus musculus; assay: The compound was evaluated for the percentage increase in life span (ILS) based on dying mice only (excludes day 20 survivors) for following doses against L1210 Leukemia cell line, day1; assay type: functional, organism-based
Mus musculus [22] = species: Mus musculus; assay: The compound was evaluated for the percentage increase in life span (ILS) based on dying mice only (excludes day 20 survivors) for following doses against L1210 Leukemia cell line, day5; assay type: functional, organism-based
Mus musculus [23] = species: Mus musculus; assay: The compound was evaluated for the percentage increase in life span (ILS) based on dying mice only (excludes day 40 survivors) for following doses against L1210 Leukemia cell line, day5; assay type: functional, organism-based
Mus musculus [24] = species: Mus musculus; assay: The compound was evaluated for the percentage increase in life span (ILS) based on dying mice only (excludes day 40 survivors) for following doses against L1210 Leukemia cell line, day9; assay type: functional, organism-based
Mus musculus [25] = species: Mus musculus; assay: The compound was evaluated for the percentage increase in life span (ILS) based on dying mice only (excludes day survivors) for following doses against L1210 Leukemia cell line, day1; assay type: functional, organism-based; method in brief: as §3
Mus musculus [26] = assay: The compound was evaluated for the median survival time (MST) in mice infected with cisplatin sensitive L1210 Leukemia (dose 80 mg/kg, ip), day 5; assay type: functional, organism-based; parameters: dose 80 mg/kg; method in brief: as §3
Mus musculus [27] = assay: The compound was evaluated for the median survival time (MST) in mice infected with cisplatin sensitive L1210 Leukemia (dose 80 mg/kg, ip), day 9; assay type: functional, organism-based; parameters: dose 80 mg/kg; method in brief: as §3
Mus musculus [28] = assay: The compound was evaluated for the median survival time (MST) in mice infected with cisplatin sensitive L1210 Leukemia (dose 20 mg/kg, ip), day 1; assay type: functional, organism-based; parameters: dose 20 mg/kg; method in brief: as §3
Mus musculus [29] = assay: The compound was evaluated for the median survival time (MST) in mice infected with cisplatin sensitive L1210 Leukemia (dose 20 mg/kg, ip), day 5; assay type: functional, organism-based; parameters: dose 20 mg/kg; method in brief: as §3
Mus musculus [30] = assay: The compound was evaluated for the median survival time (MST) in mice infected with cisplatin sensitive L1210 Leukemia (dose 20 mg/kg, ip), day 9; assay type: functional, organism-based; parameters: dose 20 mg/kg; method in brief: as §3
Mus musculus [31] = assay: The compound was evaluated for the median survival time (MST) in mice infected with cisplatin sensitive L1210 Leukemia (dose 5 mg/kg, ip), day 1; assay type: functional, organism-based; parameters: dose 5 mg/kg; method in brief: as §3
Mus musculus [32] = assay: The compound was evaluated for the median survival time (MST) in mice infected with cisplatin resistant L1210 Leukemia (dose 5 mg/kg, ip), day 1; assay type: functional, organism-based; parameters: dose 5 mg/kg
Method in brief: (§4)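 On day 0, 10⁵ parent or cisplatin-resistant L1210 cells were implanted ip into CD2F1 mice, 6 or 10 per dose group (20 or 30 controls). Dosing was ip on days 1, 5 and 9 in saline plus Tween 80. Median survival time was taken from dying mice only, excluding day-30 survivors. Both sublines were tested concurrently.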

Mus musculus [33] = assay: The compound was evaluated for the median survival time (MST) in mice infected with cisplatin sensitive L1210 Leukemia (dose 10 mg/kg, ip), day 1; assay type: functional, organism-based; parameters: dose 10 mg/kg; method in brief: as §3
Mus musculus [34] = assay: The compound was evaluated for the median survival time (MST) in mice infected with cisplatin sensitive L1210 Leukemia (dose 10 mg/kg, ip), day 5; assay type: functional, organism-based; parameters: dose 10 mg/kg; method in brief: as §3
Mus musculus [35] = assay: The compound was evaluated for the median survival time (MST) in mice infected with cisplatin sensitive L1210 Leukemia (dose 10 mg/kg, ip), day 9; assay type: functional, organism-based; parameters: dose 10 mg/kg; method in brief: as §3
Mus musculus [36] = assay: The compound was evaluated for the median survival time (MST) in mice infected with cisplatin sensitive L1210 Leukemia (dose 15 mg/kg, ip), day 1; assay type: functional, organism-based; parameters: dose 15 mg/kg; method in brief: as §3
Mus musculus [37] = assay: The compound was evaluated for the median survival time (MST) in mice infected with cisplatin sensitive L1210 Leukemia (dose 30 mg/kg, ip), day 1; assay type: functional, organism-based; parameters: dose 30 mg/kg; method in brief: as §3
Mus musculus [38] = assay: The compound was evaluated for the median survival time (MST) in mice infected with cisplatin sensitive L1210 Leukemia (dose 40 mg/kg, ip), day 5; assay type: functional, organism-based; parameters: dose 40 mg/kg; method in brief: as §3
Mus musculus [39] = assay: The compound was evaluated for the median survival time (MST) in mice infected with cisplatin sensitive L1210 Leukemia (dose 40 mg/kg, ip), day 9; assay type: functional, organism-based; parameters: dose 40 mg/kg; method in brief: as §3
Mus musculus [40] = assay: The compound was evaluated for the median survival time (MST) in mice infected with cisplatin resistant L1210 Leukemia (dose 30 mg/kg, ip), day 1; assay type: functional, organism-based; parameters: dose 30 mg/kg; method in brief: as §4
Mus musculus [41] = assay: The compound was evaluated for the median survival time (MST) in mice infected with cisplatin resistant L1210 Leukemia (dose 15 mg/kg, ip), day 1; assay type: functional, organism-based; parameters: dose 15 mg/kg; method in brief: as §4
Mus musculus [42] = assay: The compound was evaluated for the median survival time (MST) in mice infected with cisplatin resistant L1210 Leukemia (dose 20 mg/kg, ip), day 1; assay type: functional, organism-based; parameters: dose 20 mg/kg; method in brief: as §4
Tumor Cell line [43] = assay: The compound was evaluated in vitro for the log10 molecular concentration that caused 50 % of 60 human tumor cell line kills; assay type: ADME, cell-based
Method in brief: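 Human tumor cell lines (leukemia, non-small-cell lung, ovarian, renal) were preincubated 24 h. Platinum complexes were then added as five 10-fold dilutions, 0.01–100 μM, for 48 h, followed by in situ fixation and staining, with solubilized stain read spectrophotometrically. Log LC50 (50% cell kill) was averaged across cell lines within one experiment.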

[Bis(aminomethyl)dimethylsilane]dichloroplatinum (II)
GI50 (Tumor Cell line [1]): 20.4 µM | TGI (Tumor Cell line [2]): 83.2 µM | BWC (Mus musculus [3]): -2.7 g | BWC (Mus musculus [4]): -2.5 g | BWC (Mus musculus [5]): 0.1 g | BWC (Mus musculus [6]): -0.9 g | BWC (Mus musculus [7]): -0.2 g | BWC (Mus musculus [8]): -1.7 g | BWC (Mus musculus [9]): -1 g | BWC (Mus musculus [10]): -0.6 g | BWC (Mus musculus [11]): -0.2 g | BWC (Mus musculus [12]): -1.1 g | BWC (Mus musculus [13]): -2.9 g | BWC (Mus musculus [14]): -0.9 g | BWC (Mus musculus [15]): -0.4 g | BWC (Mus musculus [16]): -3.5 g | BWC (Mus musculus [17]): -4.3 g | BWC (Mus musculus [18]): -0.4 g | ILS (Mus musculus [19]): 109% | ILS (Mus musculus [20]): 83% | ILS (Mus musculus [21]): 88% | ILS (Mus musculus [22]): 138% | ILS (Mus musculus [23]): 248% | ILS (Mus musculus [24]): 31% | ILS (Mus musculus [25]): 152% | MST (Mus musculus [26]): 11.8 days | MST (Mus musculus [27]): 6.3 days | MST (Mus musculus [28]): 16.8 days | MST (Mus musculus [29]): 20.5 days | MST (Mus musculus [30]): 22.5 days | MST (Mus musculus [31]): 21.5 days | MST (Mus musculus [32]): 12.5 days | MST (Mus musculus [33]): 22.5 days and 10.5 days | MST (Mus musculus [34]): 18 days | MST (Mus musculus [35]): 15.5 days | MST (Mus musculus [36]): 16.3 days | MST (Mus musculus [37]): 21.5 days | MST (Mus musculus [38]): 30 days | MST (Mus musculus [39]): 11.7 days | MST (Mus musculus [40]): 14.8 days | MST (Mus musculus [41]): 18.3 days | MST (Mus musculus [42]): 13.8 days

[Bis(aminomethyl)dimethylsilane]tetrachloroplatinum(IV)
Log LC50 (Tumor Cell line [43]): > -4.02

[Bis(aminomethyl)ethylmethylsilane]tetrachloroplatinum(IV)
Log LC50 (Tumor Cell line [43]): > -4.02
